≈ marks a conversion by molar mass, not a printed value.
Experiments:
Rattus norvegicus = organism: Rattus norvegicus; experiment: Analgesic activity against carrageenan-induced thermal hyperalgesia in rat; type: functional; conditions: read-out: MED
[1] = Clearance in rat at […], iv and 10 mg/kg, po; type: ADME, organism-based; conditions: in vivo
[2] = Metabolic stability in rat liver microsomes assessed as compound remaining at 1 uM after 10 mins by LCMS analysis; type: ADME, Microsome; conditions: read-out: Activity
Outline: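 Compound (1 μM) incubated at 37 °C with 0.5 mg/mL male pooled rat liver microsomes; NADPH added to start the reaction. Aliquots were taken at 0 and 10 min and quenched into ice-cold acetonitrile with internal standard, then centrifuged. Parent was monitored as the M+1 ion by ESI-LCMS in selected-ion mode. Percent remaining was taken as the 10 min/0 min signal ratio, corrected by internal-standard recovery.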

[3] = Half life in rat at […], iv and 10 mg/kg, po; type: ADME, organism-based; conditions: in vivo
[4] = Oral bioavailability in rat at 10 mg/kg; type: ADME, organism-based; conditions: in vivo
[5] = Volume of distribution in rat at […], iv and 10 mg/kg, po; type: ADME, organism-based; conditions: in vivo
[6] = Solubility in 0.1 N HCL after 4 hrs by HPLC/MS analysis; type: physicochemical
[7] = Tmax in rat at […], iv and 10 mg/kg, po; type: ADME, organism-based; conditions: in vivo
[8] = molecular target: Transient receptor potential cation channel subfamily V member 1 (Homo sapiens, UniProt Q8NER1); experiment: Antagonist activity at human recombinant TRPV1 expressed in HEK293 cells assessed as inhibition of capsaicin-induced calcium mobilization by FLIPR assay
Sequence of Transient receptor potential cation channel subfamily V member 1 (Q8NER1 whole entry): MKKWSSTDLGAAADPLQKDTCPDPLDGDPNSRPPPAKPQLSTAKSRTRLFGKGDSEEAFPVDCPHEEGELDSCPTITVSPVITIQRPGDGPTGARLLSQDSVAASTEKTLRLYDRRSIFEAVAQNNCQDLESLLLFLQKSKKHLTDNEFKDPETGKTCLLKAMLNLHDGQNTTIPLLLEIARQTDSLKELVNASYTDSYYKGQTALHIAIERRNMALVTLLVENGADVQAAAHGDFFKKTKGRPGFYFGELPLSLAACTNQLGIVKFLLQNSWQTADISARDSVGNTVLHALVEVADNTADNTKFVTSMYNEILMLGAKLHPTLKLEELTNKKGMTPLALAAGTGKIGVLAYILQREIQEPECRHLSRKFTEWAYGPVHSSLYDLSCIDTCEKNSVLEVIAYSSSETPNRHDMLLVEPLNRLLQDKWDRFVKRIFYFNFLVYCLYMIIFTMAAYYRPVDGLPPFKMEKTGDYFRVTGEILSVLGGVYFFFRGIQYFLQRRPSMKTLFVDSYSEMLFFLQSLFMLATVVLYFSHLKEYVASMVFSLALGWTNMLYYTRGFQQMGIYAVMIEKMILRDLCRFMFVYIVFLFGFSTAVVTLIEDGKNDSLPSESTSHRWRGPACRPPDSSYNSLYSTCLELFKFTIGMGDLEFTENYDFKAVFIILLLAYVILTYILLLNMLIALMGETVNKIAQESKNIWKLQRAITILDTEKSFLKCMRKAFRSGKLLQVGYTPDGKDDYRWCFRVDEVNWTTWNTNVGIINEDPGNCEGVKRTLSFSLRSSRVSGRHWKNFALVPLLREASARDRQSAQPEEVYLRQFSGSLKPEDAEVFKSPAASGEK

Compound | solubility at 4 h [6] | IC50 [8] | also measured
COCc1nc(Nc2ccc(C(F)(F)F)cc2)c2ccc(-c3ncccc3C(F)(F)F)cc2n1 | – | – | minimal effective dose (Rattus norvegicus): 0.3 mg/kg
Cl.FC(F)(F)c1ccc(Nc2ncnc3cc(-c4ncccc4C(F)(F)F)ccc23)cn1 | 35 µg/mL | – | clearance [1]: 22 mL/min/kg; remaining at 10 min, 1 µM [2]: 100%; half-life [3]: 4 h; bioavailability [4]: 65%; Vd [5]: 5.5 L/kg; Tmax [7]: 4.7 h
FC(F)(F)c1ccc(Nc2ncnc3nc(-c4ncccc4C(F)(F)F)ncc23)cc1 | 4 µg/mL (≈ 9.17 µM) | 665 nM | –
FC(F)(F)c1ccc(Nc2ccnc3cc(-c4ncccc4C(F)(F)F)cnc23)nc1 | 38 µg/mL (≈ 87.3 µM) | 308 nM | –

More lines, in order of falling IC50 [8], values ahead:

solubility at 4 h [6] | IC50 [8] | Compound | also measured
24 µg/mL (≈ 55.3 µM) | 6.1 nM | FC(F)(F)c1ccc(Nc2ccnc3nc(-c4ncccc4C(F)(F)F)ccc23)cc1 | –
34 µg/mL (≈ 78.3 µM) | 1.65 nM | FC(F)(F)c1ccc(Nc2ccnc3cc(-c4ncccc4C(F)(F)F)ccc23)nc1 | –
9 µg/mL (≈ 20.7 µM) | 0.83 nM | FC(F)(F)c1ccc(Nc2ncnc3nc(-c4ncccc4C(F)(F)F)ccc23)cc1 | –
8 µg/mL (≈ 18.3 µM) | 0.23 nM | FC(F)(F)c1ccc(Nc2ccnc3nc(-c4ncccc4C(F)(F)F)cnc23)nc1 | –
